Laboratory results: ChEMBL document CHEMBL4004841, “6-Cyclohexylmethyl-3-hydroxypyrimidine-2,4-dione as an inhibitor scaffold of HIV reverase transcriptase: Impacts of the 3-OH on inhibiting RNase H and polymerase” (Eur J Med Chem, 2017)
The source made the active and inactive calls. The rule behind the calls is not given here.

How the values were obtained:
[1] = Inhibition of RNase H activity of full length HIV reverse transcriptase using RNA-DNA duplex HTS-1 substrate; set-up: species or system Human immunodeficiency virus
[2] = Cytotoxicity against human P4R5 cells; format: cell-based
[3] = test system: Human immunodeficiency virus 1; experiment: Antiviral activity against HIV1 infected in human CEM-SS cells assessed as reduction in virus-induced cytopathic effect after 6 days by MTS assay; format: functional, cell-based; details: Human immunodeficiency virus 1, CEM-SS, 144 h
Procedure, shortened: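 CEM-SS cells mixed with pre-titered HIV-1 IIIB and compound, incubated 6 days; virus titer set so virus-control wells lose 70–95% viability. Cell, virus, compound-toxicity and compound-only colorimetric controls on each plate; AZT positive control. Viability by MTS; EC50 derived; mean ± standard deviation from at least two independent experiments.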

[4] = Inhibition of strand transfer activity of HIV integrase expressed in Escherichia coli using 5'-[32P]-labeled oligonucleotide substrate after 60 mins by PAGE analysis; set-up: species or system Human immunodeficiency virus
Procedure, shortened: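 Recombinant IN (400 nM), purified with 10% glycerol in buffers, with 20 nM 5'-[32P] oligonucleotide substrate and inhibitor dilutions in 50 mM MOPS pH 7.2, 7.5 mM MgCl2, 14.3 mM 2-mercaptoethanol, 37 °C for 60 min; 10% DMSO controls. Products resolved on 20% polyacrylamide–7 M urea gels, quantified by phosphorimaging densitometry; IC50 by logistic nonlinear regression.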

[5] = test system: Human immunodeficiency virus 1; experiment: Antiviral activity against HIV1 infected in human P4R5 cells assessed as reduction in viral infection preincubated with cells for 24 hrs followed by viral infection measured after 48 hrs by fluorescence based beta-galactosidase reporter gene assay; format: functional, cell-based; details: Human immunodeficiency virus 1, P4/R5
Procedure, shortened: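 P4R5 indicator cells at 4 × 10^3 per well in DMEM/10% FBS with puromycin (1 μg/ml). Cells pretreated with 1% DMSO or varying drug concentrations for 24h, infected with HIV at MOI 1.25, then incubated 48h. Read-out: lysis, MUG substrate, 4-MU fluorescence (ex 365 nm, em 446 nm). Dose-response; mean ± SD from at least two independent experiments.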

[6] = Inhibition of HIV reverse transcriptase polymerase activity assessed as reduction in dNTP incorporation using 100 nucleotide DNA/18 nucleotide DNA as template/primer measured after 30 mins; set-up: species or system Human immunodeficiency virus
Procedure, shortened: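 20 nM full-length RT with 40 nM template/primer (18-nt DNA primer on 100-nt DNA template) and 10 μM dNTPs in 50 mM Tris pH 7.8, 50 mM NaCl, 1% DMSO, rising compound concentrations; started with 6 mM MgCl2, 30 min at 37 °C, stopped with 100 mM EDTA. Mean ± standard deviation, ≥2 independent experiments.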

[7] = test system: Human immunodeficiency virus type 1 reverse transcriptase (Human immunodeficiency virus 1), Q72547 [K103N]; experiment: Inhibition of polymerase activity of HIV reverse transcriptase K103N mutant assessed as reduction in dNTP incorporation up to 10 uM using 100 nucleotide DNA/18 nucleotide DNA as template/primer measured after 30 mins
Procedure, shortened: (§1)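 Mutant RT (20 nM) with 40 nM 18-nt DNA primer annealed to 100-nt DNA template and 10 μM dNTPs, in 50 mM Tris pH 7.8, 50 mM NaCl, 1% DMSO, with increasing compound up to 10 μM. Started with 6 mM MgCl2, run 30 min at 37 °C, stopped with 100 mM EDTA; DNA extension measured.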

[8] = test system: Human immunodeficiency virus type 1 reverse transcriptase (Human immunodeficiency virus 1), Q72547 [Y181C]; experiment: Inhibition of polymerase activity of HIV reverse transcriptase Y181C mutant assessed as reduction in dNTP incorporation up to 10 uM using 100 nucleotide DNA/18 nucleotide DNA as template/primer measured after 30 mins; procedure, shortened: as §1

SMILES	IC50 [1] [µM]	CC50 [2] [µM]	EC50 [3] [µM]	IC50 [4] [µM]	EC50 [5] [µM]	IC50 [6] [µM]	inhibition [7]	inhibition [8]
CCc1c(CC2CCCCC2)n(COCc2ccc(F)cc2)c(=O)n(O)c1=O	5.8	> 100	0.32	> 100	0.039	1.5	–	–
CC(C)c1c(Cc2ccccc2)n(COCc2ccccc2)c(=O)[nH]c1=O	> 10	58	–	–	0.011	0.42	–	–
CCc1c(CC2CCCCC2)n(COCc2ccc(C)cc2)c(=O)n(O)c1=O	2.1	> 100	–	> 100	0.43	6.5	–	–
CCc1c(CC2CCCCC2)n(COCc2ccccc2)c(=O)n(O)c1=O	5.5	> 100	0.56	> 100	0.059	2.3	–	–
Cc1c(CC2CCCCC2)n(COCc2cccc(Cl)c2F)c(=O)[nH]c1=O	> 10	38	–	–	0.83	10	–	–
Cc1c(CC2CCCCC2)n(COCc2ccc(F)c(F)c2)c(=O)n(O)c1=O	4.6	> 100	–	> 100	> 15	10	–	–
Cc1c(CC2CCCCC2)n(COCc2ccccc2)c(=O)n(O)c1=O	3.1	> 100	–	> 100	> 15	> 10	–	–
CC(C)c1c(CC2CCCCC2)n(COCc2ccccc2)c(=O)[nH]c1=O	> 10	23	–	–	0.0052	0.085	–	–
CCc1c(CC2CCCCC2)n(COCc2ccc(F)c(F)c2)c(=O)n(O)c1=O	1.7	> 100	–	> 100	4.1	> 10	–	–
CCc1c(CC2CCCCC2)n(COCc2ccc(C(F)(F)F)cc2)c(=O)[nH]c1=O	> 10	28	–	–	0.039	0.81	–	–
Cc1c(CC2CCCCC2)n(COCCc2ccc(F)cc2)c(=O)[nH]c1=O	> 10	56	–	–	5.3	> 10	–	–
CC(C)c1c(CC2CCCCC2)n(COCc2ccc(F)cc2)c(=O)[nH]c1=O	> 10	31	–	–	0.0072	0.3	–	–
CC(C)c1c(CC2CCCCC2)n(COCc2ccc(F)cc2)c(=O)n(O)c1=O	2.7	> 100	–	> 100	2.4	9.9	–	–
CC(C)c1c(CC2CCCCC2)n(COCc2ccccc2)c(=O)n(O)c1=O	5.2	> 100	–	> 100	0.026	0.45	inactive	inactive
Cc1c(CC2CCCCC2)n(COCCc2ccc(F)cc2)c(=O)n(O)c1=O	3.9	> 100	–	> 100	10	> 10	–	–
CCc1c(CC2CCCCC2)n(COCc2ccc(C(F)(F)F)cc2)c(=O)n(O)c1=O	10	> 100	–	> 100	2.4	7	–	–
Cc1c(CC2CCCCC2)n(COCc2cccc(Cl)c2F)c(=O)n(O)c1=O	2.2	> 100	–	> 100	> 15	> 10	–	–
Cc1c(CC2CCCCC2)n(COCc2ccc(C(F)(F)F)cc2)c(=O)n(O)c1=O	7.6	> 100	–	> 100	> 15	10	–	–
CCc1c(CC2CCCCC2)n(COCc2ccc(F)cc2)c(=O)[nH]c1=O	> 10	42	–	–	0.0075	0.48	–	–
CCc1c(CC2CCCCC2)n(COCc2ccc(F)c(F)c2)c(=O)[nH]c1=O	> 10	29	–	–	0.014	0.82	–	–
Cc1c(CC2CCCCC2)n(COCc2ccc(C(F)(F)F)cc2)c(=O)[nH]c1=O	> 10	> 100	–	–	0.8	10	–	–
Cc1c(CC2CCCCC2)n(COCc2ccc(F)c(F)c2)c(=O)[nH]c1=O	> 10	65	–	–	0.21	10	–	–
CCc1c(CC2CCCCC2)n(COCc2ccc(C)cc2)c(=O)[nH]c1=O	> 10	30	–	–	0.011	0.36	–	–
CCc1c(CC2CCCCC2)n(COCc2cccc(Cl)c2F)c(=O)[nH]c1=O	> 10	32	–	–	0.048	1.5	–	–
CCc1c(CC2CCCCC2)n(COCc2cccc(Cl)c2F)c(=O)n(O)c1=O	1.1	> 100	1.8	> 100	0.42	6.5	–	–
CCc1c(CC2CCCCC2)n(COCc2ccccc2)c(=O)[nH]c1=O	> 10	> 50	–	–	0.0062	0.22	–	–
Cc1c(CC2CCCCC2)n(COCc2ccccc2)c(=O)[nH]c1=O	> 10	> 100	–	–	0.065	6.8	–	–
